# KCNK9 block: human KCNK9 channel inhibition; HEK293 KCNK9, FluxOR thallium flux fluorescence; active compounds read low; B-score at 10 µM; 310,000 compounds, 1.2% hits; AID 488922;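 active means ratio B-score over 3 SD below the library mean, with starting fluorescence within 5 SD of its mean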;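 further: negative B-score means less thallium flux so channel inhibition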
# Kir21 inh: inhibitors of mouse Kir2.1 inward-rectifier potassium channel | P35561 | HEK293-Kir2.1, FluxOR thallium flux fluorescence; active compounds read low | B-score at 10 µM | 310,000 compounds, 0.85% hits;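 active means fluorescence ratio B-score at or below minus 3 SD of library scores, with starting-brightness B-score within 2 SD, cut at about -4.2 in these data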;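 further: channel flux triggered by added potassium and thallium sulfate stimulus; B-score of peak minus minimum fluorescence over baseline after thallium stimulus; more negative B-score means stronger Kir2.1 block with less thallium influx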
# KCNQ1 inh: human KCNQ1 channel inhibition; 310,000 compounds, 1.3% hits; B-score at 10 µM; CHO-K1 KCNQ1, FluxOR thallium flux fluorescence; active compounds read high; P51787;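 active means compounds whose thallium flux B-score, printed positive for inhibition, exceeds three library SD while starting fluorescence stays within three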;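 further: channel opened by potassium depolarization with thallium stimulus after 20 min compound exposure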
# Target sequence (P51787 whole entry, looked up): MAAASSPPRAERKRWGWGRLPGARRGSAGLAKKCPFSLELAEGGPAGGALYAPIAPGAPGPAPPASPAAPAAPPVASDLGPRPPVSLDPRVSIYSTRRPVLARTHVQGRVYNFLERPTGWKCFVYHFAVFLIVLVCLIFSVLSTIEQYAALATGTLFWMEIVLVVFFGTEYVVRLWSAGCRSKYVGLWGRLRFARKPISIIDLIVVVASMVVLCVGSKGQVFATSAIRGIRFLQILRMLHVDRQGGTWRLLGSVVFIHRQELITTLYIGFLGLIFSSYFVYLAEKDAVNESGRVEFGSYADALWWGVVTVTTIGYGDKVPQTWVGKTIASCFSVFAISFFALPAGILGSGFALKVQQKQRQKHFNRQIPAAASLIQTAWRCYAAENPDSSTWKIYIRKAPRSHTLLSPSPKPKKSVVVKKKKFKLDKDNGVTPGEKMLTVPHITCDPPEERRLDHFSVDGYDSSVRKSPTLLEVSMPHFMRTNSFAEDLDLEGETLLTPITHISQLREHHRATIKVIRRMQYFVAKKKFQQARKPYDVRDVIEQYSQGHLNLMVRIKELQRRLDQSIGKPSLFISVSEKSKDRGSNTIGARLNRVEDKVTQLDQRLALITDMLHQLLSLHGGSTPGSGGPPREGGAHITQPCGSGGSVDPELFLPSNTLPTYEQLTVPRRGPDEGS
# KCNK3 inh: human KCNK3 channel inhibition, primary screen; O14649; CHO-KCNK3 thallium flux, FluxOR fluorescence; active compounds read low; B-score at 10 µM; 340,000 compounds, 0.84% hits;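 active means B-score under library mean minus 4 SD, starting fluorescence ratio at most library mean plus 5 SD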;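 further: more negative B-score means stronger inhibition of thallium flux through KCNK3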
# hERG rescue: hERG (human) protection from proarrhythmic block; Q12809; CHO-hERG, FluxOR thallium flux, dofetilide IC70 present; activation (rescue from dofetilide block), less the hit threshold, % at 10 µM; 310,000 compounds, 0.51% hits; AID 1511;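 active means activation above the mean of controls blocked by dofetilide plus 5 SD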;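 further: thallium influx through hERG after potassium depolarization seen as dye fluorescence rise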
# KCNQ1 act: potentiates or activates the human KCNQ1 potassium channel | B-score at 10 µM | CHO-K1 KCNQ1, thallium flux FluxOR fluorescence; active compounds read high | 310,000 compounds, 0.35% hits | AID 2648;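 active means fluorescence ratio B-score, a plate-corrected score, at least three library SD, with initial intensity B-score within 5 SD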
#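 Assay system: stable KCNQ1 CHO-K1 line; medium: assay buffer, equal DMSO in all wells; timing: 90 min dye loading and 20 min compound exposure, both at room temperature; technique: kinetic FluxOR thallium fluorescence, 10-s 1-Hz baseline, 110-s post-stimulus read; read-out basis: B score of baseline-normalized fluorescence ratio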
# Numbers without * were called inactive; i = inactive; · = no result given. Only some compounds are listed: those with a hit (about 3.8% of all), similar ones and a draw of the others.
SMILES,KCNK9 block,Kir21 inh,KCNQ1 inh,KCNK3 inh,hERG rescue,KCNQ1 act
COc1ccc(NC(=O)COc2cccc3c2OC(C)(C)C3)cc1OC,·,·,·,i,·,·
CC1(C)CC(=O)C2=C(C1)OC(N)=C(C#N)C2c1cc2c(cc1[N+](=O)[O-])OCO2 (stereo not drawn),i,-11,10*,i,-24.3,i
COc1cc([N+](=O)[O-])ccc1NC(=O)NCC1CCN(Cc2ccc(Cl)cc2)CC1,i,-5.58*,i,i,-13.2,i
CCn1c(CSc2nc3ccccc3s2)nnc1SCC(N)=O,i,0.61,i,i,-8.8,i
CCCCNC(=O)CCCCC(=O)N/N=C/c1ccccc1Cl,i,1.66,i,i,-4.3,i
COc1ccc(S(=O)(=O)Nc2cccnc2)cc1OC,i,-0.73,i,i,-6.8,i
Cc1ccc(NC(=S)N(Cc2ccccc2)C(C)C)cc1,i,1.11,i,i,-3.7,i
Fc1ccc2nc(Nc3nc4c(F)cc(F)cc4s3)sc2c1,i,1.16,i,i,5.0*,i
O=C(N/N=C/c1ccc(Cl)cc1)c1cc(-c2cccnc2)nc2ccccc12,i,0.26,i,i,-4.5,i
CCCC1(c2ccccc2)NC(=O)N(CC(=O)Nc2sc(-c3ccccc3)cc2C(=O)OCC)C1=O (stereo not drawn),i,0.7,i,i,0.7,i
O=[N+]([O-])c1ccc(C(O)C(CO)NC(=S)Nc2ccccc2)cc1 (stereo not drawn),i,-2.14,i,i,-7.6,i
COc1cccc(CNc2ccc3[nH]c(=O)[nH]c3c2)c1OCc1ccc(F)cc1,i,-4.18,i,i,-16.1,i
CCOc1ccc(OCc2cccc(C(=O)Nc3ccc(CN4CCCCC4)cc3)c2)cc1,i,-1.88,6*,i,-22.4,i
CC(=O)OCC1O[C@@H](O[C@@H]2C[C@H]3C(C)(C)[C@H](OC(C)=O)CC[C@]3(C)[C@H]3CC[C@]45C[C@]4(CC[C@H]5[C@@H](C)C[C@@H](O)[C@H](O)C(C)(C)O)[C@@]32C)[C@H](O)[C@@H](O)[C@@H]1O (stereo partly drawn),i,0.35,i,·,6.5*,i
O=C(N/N=C/c1sc(N2CCOCC2)nc1-c1ccccc1)c1ccccc1O,i,1.11,9*,i,-13.0,i
COc1cc2c(cc1OC)C(c1ccc([N+](=O)[O-])cc1)N(C(C)=O)CC2 (stereo not drawn),i,0.29,i,i,9.4*,i
O=C(NC(=S)N1CCCCCC1)c1ccccc1,i,0.07,i,i,5.8*,i
N=C1/C(=C\c2coc3ccccc3c2=O)C(=O)N=C2SC(c3ccncc3)=NN12,i,-11.9,16*,i,-50.4,i
O=C(Nc1ccccc1)C1=C[C@@H](C2CCCCC2)C[C@@H](OCc2ccc(CO)cc2)O1,-7.11*,-0.02,i,i,-5.7,i
Cc1cc(N/N=C/c2c(O)ccc3ccccc23)nc(-c2ccccc2O)n1,i,2.08,10*,i,-12.5,i
CSC(=S)N/N=C(\C)c1ccccc1,i,0.03,i,i,20.2*,45*
O=C(COC(=O)Cc1ccc(-c2ccccc2)cc1)NCc1ccccc1,i,1.12,i,i,-0.6,i
CC1CCN(C(=O)CCN2C(=O)/C(=C/c3cccs3)SC2=S)CC1,i,1.28,i,i,-9.5,i
Cc1ccc(NC(=O)COc2ccccc2C=O)cc1Cl,i,1.27,i,i,-5.0,i
COc1ccc(N(CC(=O)N2CCN(c3ccc(F)cc3)CC2)S(=O)(=O)c2c(C)noc2C)cc1,i,0.26,i,i,-12.2,i
SMILES,KCNK9 block,Kir21 inh,KCNQ1 inh,KCNK3 inh,hERG rescue,KCNQ1 act
Cc1cc(O)c2c(c1)C(=O)c1cc(O)cc(O)c1C2=O,i,-0.11,6*,i,-9.3,i
c1cc2c(c(NCc3ccncc3)c1)CCCC2,i,0.75,i,i,-8.3,i
O=C(Nc1ccccc1)Nc1ccc(Br)cc1F,i,-0.79,i,i,-11.1,i
CC1CCN(S(=O)(=O)c2ccc3c(c2)N(CC(=O)NCCCN2CCCCC2C)C(=O)CS3)CC1 (stereo not drawn),i,-1.6,i,i,-2.9,i
COc1cc(NC(=S)NCCC(c2ccccc2)c2ccccc2)cc(OC)c1,i,0.69,6*,i,-9.8,i
COc1ccc(CSc2nc3ccccc3c(=O)[nH]2)cc1F,i,-0.03,i,i,-8.7,i
CCOC(=O)c1c(C)[nH]c(C(=O)CN(C)CC(=O)Nc2ccccc2Cl)c1C,·,·,·,-11*,·,·
N#C/C(=C\c1ccc(-c2ccccc2[N+](=O)[O-])o1)C(=O)Nc1nc(-c2cccs2)cs1,i,0.27,i,i,12.2*,i
Fc1ccc(C(c2ccc(F)cc2)N2CCN(C/C=C/c3ccccc3)CC2)cc1,i,-1.55,8*,i,-15.8,i
CCOC(=O)/C(C#N)=C\C=C1C=CN(C)C=C1,i,-6.76,8*,i,-15.4,i
CCOC(=O)c1cc(NC(=O)Cc2ccc(S(=O)(=O)N3CCOCC3)s2)cc(C(=O)OCC)c1,i,-0.88,7*,i,-16.5,i
COC(=O)c1ccccc1NC(=S)NC(=O)COc1ccccc1Cl,i,-0.44,i,i,-12.2,i
Cc1cc(C)cc(CSCC(=O)NN=C2CCCCCC2)c1,i,-10.3*,i,i,-10.1,i
Cc1nc2ccccc2n1Cc1ccccc1,i,0.58,i,i,2.8,i
Fc1ccc(C(CCNCc2ccccn2)c2ccc(Cl)cc2)cc1 (stereo not drawn),i,-6.44*,i,i,-18.8,i
Cc1cc(NCc2ccccn2)n2nc(C)c(-c3ccccc3)c2n1,i,-1.58,6*,i,-16.9,i
Cc1cc(-c2csc3nc[nH]c(=S)c23)cc(C)c1C,i,-0.48,i,i,8.1*,45*
CCOc1ccccc1Nc1nc2ccccc2n2cnnc12,i,0.78,i,i,-4.1,i
CC1CCC(C(C)C)C(OC(=O)Cn2c(-c3ccc(F)cc3)[n+](C)c3ccccc32)C1 (stereo not drawn),·,·,·,i,·,·
Cc1ccn2c(C(=O)CSc3ccc(Cl)cc3)c(C)nc2c1,i,0.06,i,i,-5.6,i
CCOc1ccc(C(=O)N2CCc3cc(OC)c(OC)cc3C2)cc1OCC,i,-0.01,i,i,-16.2,i
CN=C1S/C(=C\c2ccc(N3CCCC3)c(F)c2)C(=O)N1C,i,-0.77,11*,i,-7.6,i
O=c1c2ccccc2[nH]c(=S)n1CCC1=CCCCC1,i,-0.69,i,i,10.6*,26*
CCOC(=O)C1CCCN(C(=O)C(C)Oc2ccc(Cl)cc2Cl)C1 (stereo not drawn),i,-4.71*,i,i,-14.3,i
CN1CCN(/N=C/c2ccc(N(c3ccccc3)c3ccccc3)cc2)CC1,i,-0.13,i,i,-27.3,i
COc1ccc2ncc(S(=O)(=O)c3ccccc3)c(N3CCN(c4ccccc4)CC3)c2c1,i,0.56,i,i,-5.3,i
